Results on four compounds are retold here after ChEMBL document CHEMBL4024754, “Development of Potent, Protease-Resistant Agonists of the Parathyroid Hormone Receptor with Broad β Residue Distribution” (J Med Chem, 2017).

Data set [1] deals with T1, Parathyroid hormone/parathyroid hormone-related peptide receptor (Homo sapiens) (UniProt Q03431).
T1 sequence (whole entry): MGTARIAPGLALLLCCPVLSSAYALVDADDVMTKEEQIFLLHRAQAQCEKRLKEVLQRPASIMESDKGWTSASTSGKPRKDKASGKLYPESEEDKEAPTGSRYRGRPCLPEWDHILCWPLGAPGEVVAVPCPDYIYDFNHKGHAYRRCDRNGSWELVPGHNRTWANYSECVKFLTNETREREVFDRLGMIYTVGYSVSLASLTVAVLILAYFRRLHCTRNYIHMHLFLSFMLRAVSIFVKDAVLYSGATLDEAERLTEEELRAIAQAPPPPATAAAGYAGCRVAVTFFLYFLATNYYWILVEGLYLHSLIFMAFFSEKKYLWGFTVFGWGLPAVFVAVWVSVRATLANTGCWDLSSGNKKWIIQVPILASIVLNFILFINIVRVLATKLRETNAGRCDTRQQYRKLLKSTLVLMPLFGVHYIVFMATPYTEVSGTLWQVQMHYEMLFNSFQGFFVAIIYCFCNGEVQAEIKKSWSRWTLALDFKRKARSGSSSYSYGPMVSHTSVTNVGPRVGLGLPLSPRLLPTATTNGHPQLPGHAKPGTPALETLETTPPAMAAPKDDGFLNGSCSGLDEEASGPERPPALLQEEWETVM
Description: Agonist activity at human PTH1 receptor expressed in human GP2.3 cells assessed as induction of cAMP at 0.1 to 100 nM preincubated with protease activity quenched SGF up to 4 hrs followed by compound transfer to GP2.3 cells by luciferase reporter gene assay. The class given is functional, cell-based. A digest of the protocol:
(§1)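 Control samples: simulated gastric fluid neutralized with 10× PBS, or intestinal fluid mixed with acetonitrile/TFA quench solution, before adding peptide. Gastric controls held up to 4 h. Then diluted and tested on luciferin-loaded GP2.3 cells at 100−0.1 nM final, alongside freshly prepared peptide.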
For orientation: A reporter such as luciferase makes a cellular process visible.

The target of data set [2] is T1, Parathyroid hormone/parathyroid hormone-related peptide receptor (Homo sapiens). Description: Agonist activity at human PTH1 receptor expressed in human GP2.3 cells assessed as induction of cAMP after 12 to 20 mins by luciferase reporter gene assay relative to PTH(1 to 34 residues)-NH2. The class given is functional, cell-based.
Data set [3] shares this target. Description: Agonist activity at human PTH1 receptor expressed in human GP2.3 cells assessed as induction of cAMP at 0.1 to 100 nM preincubated with protease activity quenched SIF followed by compound transfer to GP2.3 cells by luciferase reporter gene assay. The class given is functional, cell-based. In a few lines: as §1
Data set [4] relates to Mus musculus. Description: In vivo induction of excessive bloodstream calcium concentration in CD1 mouse at 20 nmol/kg, sc up to 2 hrs by Ca2+/pH analyzer. The class given is organism-based. A digest of the protocol: (§2)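 Female CD1 mice (9−12 weeks), n = 5, given 20 nmol/kg subcutaneously in 10 mM citrate/150 mM NaCl/0.05% Tween-80, pH 5.0. Tail vein blood taken before and at times after dosing. Ca2+ measured by Ca2+/pH analyzer. One-way ANOVA with Dunnett's test vs vehicle. Mean ± SEM.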

Another data set deals with Blood. Description: Drug level in CD1 mouse blood at 20 nmol/kg, sc measured up to 2 hrs. As to conditions: in vivo. The class given is ADME, organism-based. In a few lines:
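Female CD1 mice, n = 5, 20 nmol/kg subcutaneously in citrate/NaCl/Tween-80 vehicle, pH 5.0. 2 μL serum from timed bleeds, mixed with CO2-independent medium, added to GP2.3 cells. Luminescence converted to peptide concentration via a standard curve.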

In data set [5] the test system is Mus musculus. The data set can be described thus: In vivo induction of excessive bloodstream calcium concentration in CD1 mouse at 20 nmol/kg, sc after 2 hrs by Ca2+/pH analyzer. The class given is organism-based. A digest of the protocol: as §2
Data set [6] addresses T1, Parathyroid hormone/parathyroid hormone-related peptide receptor (Homo sapiens). The data set can be described thus: Displacement of [125I]-PTH(1 to 34 residues) from R0 state of human PTHR1 expressed in African green monkey COS7 cell membranes incubated for >1 hr in presence of GTPgammaS by gamma radiation method. A general note: In a radioligand displacement assay an active substance lowers the binding of a labelled ligand.

Data set [7] has the same target. The data set can be described thus: Agonist activity at human PTH1 receptor expressed in human GP2.3 cells assessed as induction of cAMP at 0.1 to 100 nM preincubated with SGF for 5 secs followed by compound transfer to GP2.3 cells by luciferase reporter gene assay. The class given is functional, cell-based. In a few lines: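 Quenched at set times with 10× PBS, diluted into CO2-independent medium, serially 1:10, then added to confluent GP2.3 cells (HEK293, hPTHR1 plus Glosensor cAMP reporter) preloaded 30 min with 0.5 mM D-luciferin. Final 100–0.1 nM. Luminescence read; two technical replicates; variable-slope sigmoidal fit.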

A short description of data set [8]: Stability in simulated gastric fluid assessed as pig pepsin-mediated proteolysis at 40 uM after 5 secs by RP-HPLC analysis. The class given is ADME, Sus scrofa. As to conditions: isolated protein, 5 s. A digest of the protocol:
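Proteolysis quenched by transfer into 10× PBS, pH 7.4, giving 40 μM peptide. Analysed by analytical C18 RP-HPLC, 10–60% acetonitrile/0.1% TFA over 50 min. Intact peptide quantified by integrating its peak. Duplicate reactions run concurrently, standard deviation.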

In data set [9] the target is T2, Parathyroid hormone/parathyroid hormone-related peptide receptor (Homo sapiens, UniProt Q03431).
T2 sequence (Q03431 whole entry): T1 sequence (whole entry)
Description: Agonist activity at human PTH1 receptor expressed in human GP2.3 cells assessed as induction of cAMP after 12 to 20 mins by luciferase reporter gene assay. The class given is functional, cell-based. As to conditions: read-out: EC50.

The source made the active and inactive calls. No cut-off for these calls is given here. Numbered stars: 1 amine (or outer) side, 2 acyl side, 3 side chain; on linkers, the order of the positions; unused ones are H or OH. Square brackets hold non-standard residues; d marks the D form. Peptide text beside a SMILES is read from it. * marks the point of attachment. NH(1S,2S-2-CONH2-cPent) = NC(=O)[C@H]1CCC[C@@H]1N*; ACPC(1S,2S) = N[C@H]1CCC[C@@H]1C(=O)*; X1 = O=C([C@H]1CCC[C@@H]1N[*:1])[*:2]; X2 = O=C([C@H]1CNC[C@@H]1N[*:1])[*:2]; Aib = CC(C)(N)C(=O)O

Consider `CC[C@H](C)[C@H](NC(=O)[C@H](CCC(=O)O)NC(=O)[C@H](CO)NC(=O)[C@@H](NC(=O)[C@H]1CCC[C@@H]1N)C(C)C)C(=O)N[C@@H](CCC(N)=O)C(=O)N[C@H]1CCC[C@@H]1C(=O)N[C@@H](CCSC)C(=O)N[C@@H](Cc1cnc[nH]1)C(=O)N[C@@H](CC(N)=O)C(=O)N[C@@H](CC(C)C)C(=O)NCC(=O)N[C@@H](CCCCN)C(=O)N[C@H]1CCC[C@@H]1C(=O)N[C@@H](CC(C)C)C(=O)N[C@@H](CC(N)=O)C(=O)N[C@@H](CO)C(=O)N[C@H]1CCC[C@@H]1C(=O)N[C@@H](CCC(=O)O)C(=O)N[C@@H](CCCNC(=N)N)C(=O)N[C@H](C(=O)N[C@H]1CNC[C@@H]1C(=O)N[C@@H](Cc1c[nH]c2ccccc12)C(=O)N[C@@H](CC(C)C)C(=O)N[C@@H](CCCNC(=N)N)C(=O)N[C@H]1CNC[C@@H]1C(=O)N[C@@H](CCCCN)C(=O)N[C@@H](CC(C)C)C(=O)N[C@@H](CCC(N)=O)C(=O)N[C@H]1CCC[C@@H]1C(=O)N[C@H](C(=O)N[C@@H](Cc1cnc[nH]1)C(=O)N[C@@H](CC(N)=O)C(=O)N[C@H]1CCC[C@@H]1C(N)=O)C(C)C)C(C)C` ({ACPC(1S,2S)}-VSEIQ[X1]MHNLGK[X1]LNS[X1]ERV[X2]WLR[X2]KLQ[X1]VHN-{NH(1S,2S-2-CONH2-cPent)}), for which the outcome in data set [1] and in data set [3] was Active. The fold change (FC) in data set [2] is 8.7.
On to `CC[C@H](C)[C@H](NC(=O)[C@H](CCC(=O)O)NC(=O)[C@H](CO)NC(=O)[C@@H](NC(=O)[C@@H](N)CO)C(C)C)C(=O)N[C@@H](CCC(N)=O)C(=O)N[C@@H](CC(C)C)C(=O)N[C@@H](CCSC)C(=O)N[C@@H](Cc1cnc[nH]1)C(=O)N[C@@H](CC(N)=O)C(=O)N[C@@H](CC(C)C)C(=O)NCC(=O)N[C@@H](CCCCN)C(=O)N[C@H]1CCC[C@@H]1C(=O)N[C@@H](CC(C)C)C(=O)N[C@@H](CC(N)=O)C(=O)N[C@@H](CO)C(=O)N[C@H]1CCC[C@@H]1C(=O)N[C@@H](CCC(=O)O)C(=O)N[C@@H](CCCNC(=N)N)C(=O)N[C@H](C(=O)N[C@H]1CNC[C@@H]1C(=O)N[C@@H](Cc1c[nH]c2ccccc12)C(=O)N[C@@H](CC(C)C)C(=O)N[C@@H](CCCNC(=N)N)C(=O)N[C@H]1CNC[C@@H]1C(=O)N[C@@H](CCCCN)C(=O)N[C@@H](CC(C)C)C(=O)N[C@@H](CCC(N)=O)C(=O)N[C@H]1CCC[C@@H]1C(=O)N[C@H](C(=O)N[C@@H](Cc1cnc[nH]1)C(=O)N[C@@H](CC(N)=O)C(=O)N[C@H]1CCC[C@@H]1C(N)=O)C(C)C)C(C)C` (H-SVSEIQLMHNLGK[X1]LNS[X1]ERV[X2]WLR[X2]KLQ[X1]VHN-{NH(1S,2S-2-CONH2-cPent)}), for which the Activity entry in the data set with Mus musculus [4] is “Toxic”; with Mus musculus [5], “Non-Toxic”. Further, the fold change (FC) in [2] came out at 3.2. Moreover, the Drug uptake result in the data set on Blood is “Active”. Moreover, in data set [6], the inhibition entry is “Active”.
Consider `CC[C@H](C)[C@H](NC(=O)[C@H](CCC(=O)O)NC(=O)[C@H](CO)NC(=O)[C@@H](NC(=O)[C@@H](N)CO)C(C)C)C(=O)N[C@@H](CCC(N)=O)C(=O)N[C@@H](CC(C)C)C(=O)N[C@@H](CCSC)C(=O)N[C@@H](Cc1cnc[nH]1)C(=O)N[C@@H](CC(N)=O)C(=O)N[C@@H](CC(C)C)C(=O)NCC(=O)N[C@@H](CCCCN)C(=O)N[C@H](CC(=O)N[C@@H](CC(C)C)C(=O)N[C@@H](CC(N)=O)C(=O)N[C@@H](CO)C(=O)N[C@@H](CCSC)CC(=O)N[C@@H](CCC(=O)O)C(=O)N[C@@H](CCCNC(=N)N)C(=O)N[C@H](C(=O)N[C@@H](CCC(=O)O)CC(=O)N[C@@H](Cc1c[nH]c2ccccc12)C(=O)N[C@@H](CC(C)C)C(=O)N[C@@H](CCCNC(=N)N)C(=O)N[C@@H](CCCCN)CC(=O)N[C@@H](CCCCN)C(=O)N[C@@H](CC(C)C)C(=O)N[C@@H](CCC(N)=O)C(=O)N[C@@H](CC(=O)O)CC(=O)N[C@H](C(=O)N[C@@H](Cc1cnc[nH]1)C(=O)N[C@@H](CC(N)=O)C(=O)N[C@H](CC(N)=O)Cc1ccccc1)C(C)C)C(C)C)Cc1c[nH]c2ccccc12`, for which, in data set [7], the result was inactive. In addition, the outcome in data set [1] and in data set [3] was Active. In addition, the fold change (FC) in data set [2] turned out to be 2.1. Moreover, the Stability entry in data set [8] is on record as “Unstable”.
By EC50 is commonly meant the concentration at which the effect is half-maximal. Regarding `CC[C@H](C)[C@H](NC(=O)[C@H]1CCC[C@@H]1NC(=O)[C@H](CCCCN)NC(=O)CNC(=O)[C@H](CCCCN)NC(=O)[C@H](CC(=O)O)NC(=O)[C@H](Cc1cnc[nH]1)NC(=O)[C@H](CC(C)C)NC(=O)[C@H]1CCC[C@@H]1NC(=O)[C@H](CCC(N)=O)NC(=O)[C@H]1CCC[C@@H]1NC(=O)[C@H](CCC(=O)O)NC(=O)[C@H](CO)NC(=O)[C@@H](NC(=O)[C@H]1CCC[C@@H]1N)C(C)C)C(=O)N[C@@H](CCC(N)=O)C(=O)N[C@@H](CC(=O)O)C(=O)N[C@H]1CCC[C@@H]1C(=O)N[C@@H](CCCNC(=N)N)C(=O)N[C@@H](CCCNC(=N)N)C(=O)N[C@@H](CCCNC(=N)N)C(=O)N[C@H]1CNC[C@@H]1C(=O)N[C@@H](CC(C)C)C(=O)N[C@@H](CC(C)C)C(=O)N[C@@H](CCC(=O)O)C(=O)N[C@H]1CNC[C@@H]1C(=O)N[C@@H](CC(C)C)C(=O)N[C@@H](CC(C)C)C(=O)NC(C)(C)C(=O)N[C@H]1CCC[C@@H]1C(=O)N[C@@H](CC(C)C)C(=O)N[C@@H](Cc1cnc[nH]1)C(=O)N[C@H](C(=O)N[C@H]1CCC[C@@H]1C(N)=O)[C@@H](C)O` ({ACPC(1S,2S)}-VSE[X1]Q[X1]LHDKGK[X1]IQD[X1]RRR[X2]LLE[X2]LL[Aib][X1]LHT-{NH(1S,2S-2-CONH2-cPent)}), in data set [9], the EC50 turned out to be 0.36 nM. Further, the fold change (FC) in data set [2] was determined as 5.3. For the same compound, the inhibition entry in data set [6] was “Active”.
